PglD inh = blocks C. jejuni PglD acetyltransferase activity. purified PglD enzyme, DTNB colorimetric CoA detection. inhibition, % at 12.5 µM. 360,000 compounds, 0.098% hits. AID 602405; in the data active means inhibition above about 16%, passing the limit was not always enough; inconclusive means no clear call, values can overlap the other calls
PGC1a acetyl inh = PGC1a acetylation modulation, inhibitor mode; 350,000 compounds, 0.17% hits; AID 651687; U2OS PGC1a acetylation, AlphaScreen anti-acetyl-lysine; with virally co-expressed GCN5 acetyltransferase; inhibition, % at 15.6 µM;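 active means every replicate shows inhibition of at least 40%; inconclusive means mean inhibition at least 40% but some replicate below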
DENV2 CPE rescue = protects cells from dengue virus 2 cytopathic effect | CPE inhibition, % at 9.99 µM | DENV2-infected cells, cytopathic effect rescue, plate reader | AID 651640 | 350,000 compounds, 1.7% hits; in the data active means CPE inhibition above about 20%, passing the limit was not always enough; inconclusive means no clear call, values can overlap the other calls; tested in BHK-21 cells
FN deposit inh = fibronectin deposition inhibition; AH1F fibroblasts, Alexa488-fibronectin deposition fluorescence, overnight; inhibition, % at 12.6 µM; 350,000 compounds, 0.086% hits; AID 743247;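 active means mean inhibition across replicates of 30% or more, regardless of how many single replicates reach that level; inconclusive means mean under 30% yet at least half of replicates reach 30%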
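Test system: AH1F fibroblast monolayer depositing Alexa488-labelled fibronectin into matrix. Input: 10000 cells per well. Technique: fluorescence, ex 485 nm, em 525 nm. Buffer or medium: DMEM plus 2% serum, read in PBS. Timing: 1 h cell adhesion before compound, then overnight fibronectin incubation. Compound: single dose, pinned. Read-out basis: inhibition from reduced deposited-fibronectin fluorescence.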
Env fusion inh = HIV envelope-mediated fusion inhibition; AID 651610; HeLa-JRFL Env/CEM21 cell fusion, luciferase; 360,000 compounds, 1.1% hits; inhibition, % at 12.3 µM;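 active means mean replicate inhibition score of at least 50 and every replicate individually at or above 50; inconclusive means only one of the two criteria met; inactive means mean below 50 and not all replicates reaching 50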
rRNA inh HTS = selective bacterial rRNA inhibition in E. coli; E. coli WT GFP vs humanized-ribosome RFP mutants, fluorescence, 24 h; stronger effect = lower value; DMSO median 0, no signal -100; GFP signal change (wild-type ribosome), % (test concentration not listed); 350,000 compounds, 1.6% hits;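 active means significant combined selectivity score with lowered wild-type GFP, culture density cut under 30%, mutant RFP and density less affected; inactive means any of these conditions unmet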
Numbers stand for hits; – = inactive; ? = inconclusive; · = no result given; [ ] = dose if it differs, or a comment. This is a sample that favours compounds with a hit; in the whole collection about 3.5% have one here.

SMILES	PglD inh	PGC1a acetyl inh	DENV2 CPE rescue	FN deposit inh	Env fusion inh	rRNA inh HTS
O=C(O)c1ccccc1NS(=O)(=O)c1ccc(NN=Cc2ccc(F)cc2)c([N+](=O)[O-])c1	·	–	·	·	·	·
CCc1ccc(NC(=O)N(CCCN2CCOCC2)Cc2cccs2)cc1	–	–	34	–	–	–
C[C@H]1CCCCO[C@H](CN(C)S(=O)(=O)c2ccccc2)[C@@H](C)CN([C@@H](C)CO)C(=O)c2cc(NC(=O)Nc3ccc4c(c3)OCO4)ccc2O1	–	–	61	–	–	–
O=C(Nc1ccc(F)cc1)N1C[C@@H]2[C@H](c3ccccc31)[C@H](CO)N2C(=O)Cc1ccccn1	–	–	–	–	·	–
CC(C)(C)N1CC23CCC(C[C@@H]2C1=O)O3 (stereo not given in full)	–	–	39	–	–	–
C[C@@H]1CCCCO[C@@H](CN(C)C(=O)Nc2ccccc2)[C@@H](C)CN([C@@H](C)CO)C(=O)c2cc(NC(=O)c3ccccc3)ccc2O1	–	–	–	–	–	–
Cn1cnc(CCNC(=O)C[C@H]2CC[C@@H]3[C@H](COC[C@H](O)CN3C(=O)Nc3ccc(Cl)cc3)O2)c1	–	–	–	–	·	-21
Cc1ccc(CSc2nnc3c(n2)OC2(Nc4ccccc4-3)C(=O)Nc3ccc(F)cc32)cc1 (stereo not given)	–	–	–	·	·	–
CC1CCN(C(=O)c2ccc(NC(=O)c3cccs3)cc2)CC1	–	·	–	–	–	–
Cn1c(SCC(=O)N2CCCC2)nc2c(c1=O)SCC2	–	·	58.7	–	–	–
O=C(C[C@H]1C[C@H]2c3cc(NC(=O)CC4CC4)ccc3O[C@H]2[C@@H](CO)O1)NCc1ccc(-c2ccccc2)cc1	–	–	–	–	–	–
C[C@H](CO)N1C[C@H](C)[C@H](CN(C)C(=O)Nc2ccc(C(F)(F)F)cc2)Oc2ccc(NC(=O)CCC(F)(F)F)cc2CC1=O	–	–	–	–	–	–
CCCNC(=O)C[C@@H]1CC[C@@H]2[C@@H](COc3ccc(NC(=O)Cc4ccccc4)cc3C(=O)N2C)O1	–	–	–	–	–	–
N#C/C(=N\Nc1ccc(Br)cc1)C(=N)N1CCOCC1	–	·	–	–	–	-26
Cc1ccc(Cc2c(-c3ccccc3)nc3c4ccccc4ccn23)cc1	·	·	–	–	–	·
CO[C@@H]1CN(C)C(=O)c2ccc(NC(=O)c3ccc4c(c3)OCO4)cc2OC[C@@H](C)N(CCC(F)(F)F)C[C@H]1C	–	–	–	–	–	–
O=C1C=CC2(C=C1)O[C@H](Cc1ccccc1)[C@@H](Cc1ccccc1)O2	·	?	–	41	–	–
CC(C)CC#Cc1ccc2c(c1)O[C@H](CN(C)Cc1cncnc1)[C@H](C)CN([C@@H](C)CO)S2(=O)=O	–	–	–	·	–	–
COc1ccc(N2C(=O)C3C(C2=O)C3(c2ccccc2)c2ccccc2)cc1 (stereo not given)	·	·	?	–	–	-19.8
COc1ccc(NC(=O)N(C)C[C@@H]2Oc3cc(-c4ccc(C)cc4)ccc3S(=O)(=O)N([C@H](C)CO)C[C@@H]2C)cc1	–	–	–	·	–	–
CN(C[C@H](Cc1ccccc1)N(C[C@@H](CC1CCCCC1)N(CCc1ccccc1)N=O)N=O)N=O	–	·	57.1	–	55.5	–
COc1ccc(CC(=O)N/N=C(\C)c2cccnc2)cc1OC	–	·	–	·	–	–
Cc1c(C(=O)N2CCN(C)CC2)oc2ccc(Br)cc12	–	–	–	–	–	–
C[C@@H]1CN([C@H](C)CO)C(=O)Cc2cc(NS(=O)(=O)c3cccs3)ccc2O[C@H]1CN(C)S(=O)(=O)c1ccc(F)cc1	–	–	24.3	–	–	–
Cc1ccc(NC(=O)C2CCN(S(=O)(=O)c3cccs3)CC2)cc1	·	–	–	–	–	–
SMILES	PglD inh	PGC1a acetyl inh	DENV2 CPE rescue	FN deposit inh	Env fusion inh	rRNA inh HTS
COc1ccccc1NC(=O)N(C)C[C@@H]1OCc2ccccc2-c2c(n(C)c3ccccc23)C(=O)N([C@H](C)CO)C[C@@H]1C	–	–	–	–	66.6	–
N#C[C@@H]1[C@H](c2ccccc2)[C@H](CO)N1C(=O)Cc1ccccc1	–	–	74.5	–	–	–
CC1(C(=O)NS(=O)(=O)c2ccccc2Cl)CCN1C(=O)C1(c2ccc(Cl)cc2)CC1 (stereo not given)	–	–	–	–	–	–
O=C(Nc1ccccc1Br)C1CCN(S(=O)(=O)c2cccs2)CC1	–	–	–	·	–	-15.7
O=C(c1cccnc1)N1CCCCN2[C@H](CO)[C@H](c3ccc(C#Cc4cccnc4)cc3)[C@@H]2C1	–	–	·	·	·	–
O=C(C1CCC1)N1CC[C@H]2[C@H](CO)Nc3ccc(C#Cc4cccc(F)c4)cc3[C@H]21	–	–	–	–	·	–
COc1ccc2c3c([nH]c2c1)[C@@H](CO)N(C(=O)Nc1cccc(F)c1)CC31CN(S(=O)(=O)c2cccc(C)c2)C1	·	·	–	·	80[16.7 µM]	–
O=C(NCCNC(=O)c1cc(F)cc(F)c1)c1cc(F)cc(F)c1	–	–	29.6	–	–	–
COc1ccc(-c2ccc3c(c2)[C@@H]2[C@@H](CCN2C(=O)c2ccc4c(c2)OCO4)[C@@H](CO)N3)cc1	–	–	74	–	·	–
c1cc(-c2ccc(C3[C@H]4CNC[C@@H]3N4CC3CCOCC3)cc2)ccn1 (stereo not given in full)	·	–	–	–	·	–
O=C(N[C@H]1CC[C@H](CCNC(=O)c2cnccn2)O[C@@H]1CO)c1ccc2c(c1)OCO2	–	–	–	–	–	–
N/C(=N\OC(=O)CC(c1ccccc1)c1ccccc1)c1cccnc1	·	–	–	–	–	-19.5
C[C@H](CO)N1C[C@H](C)[C@H](CN(C)C(=O)NC2CCCCC2)Oc2ccc(NC(=O)Cc3cn(C)c4ccccc34)cc2CC1=O	–	–	–	·	·	–
COc1ccc(-c2cnc3c(c2)C(=O)N([C@H](C)CO)C[C@H](C)[C@H](CN(C)Cc2ccc4c(c2)OCO4)O3)cc1	–	–	–	·	–	·
CCOC(=O)C1CCN(C2=NC(=O)/C(=C/c3ccccc3OC)S2)CC1	–	–	–	–	–	-24.1
Cc1noc(C)c1NC(=O)N[C@@H]1CC[C@@H](CCNC(=O)C2CC2)O[C@@H]1CO	–	–	–	–	–	–
Cn1cc(CNCc2cn(C)nc2-c2ccc(C3CCCCC3)cc2)cn1	·	–	–	·	–	-20
O=C(O)C[C@@H]1C[C@H]2c3cc(NC(=O)Nc4ccccc4F)ccc3O[C@H]2[C@@H](CO)O1	–	–	–	·	–	–
CCOC(=O)CNC(=S)N(Cc1cccs1)C1CCCCC1	·	·	21	–	–	–

From PubChem BioAssay
